# Bioassay records from PubChem.
# This is a sample that favours compounds with a hit; in the whole collection about 2.7% have one here.
# NadD block = inhibitors of Staphylococcus aureus NadD; purified NadD enzyme, colorimetric absorbance read-out; inhibition, % at 20 µM; hit rate 0.78% among 360,000; AID 602399; in the data active = inhibition above about 26%
# PP1 inh = counter-screen for PP5 inhibitors: inhibitors of human PP1-alpha; hit rate 0.9% among 320,000; inhibition, % at 6.7 µM; purified PP1alpha, OMFP fluorescence; P62136;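 active = inhibition above the mean inhibition of all tested compounds plus 3 SD, computed separately for each screening campaign, cut at about 15% in these data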
# Target sequence (P62136 whole entry, looked up): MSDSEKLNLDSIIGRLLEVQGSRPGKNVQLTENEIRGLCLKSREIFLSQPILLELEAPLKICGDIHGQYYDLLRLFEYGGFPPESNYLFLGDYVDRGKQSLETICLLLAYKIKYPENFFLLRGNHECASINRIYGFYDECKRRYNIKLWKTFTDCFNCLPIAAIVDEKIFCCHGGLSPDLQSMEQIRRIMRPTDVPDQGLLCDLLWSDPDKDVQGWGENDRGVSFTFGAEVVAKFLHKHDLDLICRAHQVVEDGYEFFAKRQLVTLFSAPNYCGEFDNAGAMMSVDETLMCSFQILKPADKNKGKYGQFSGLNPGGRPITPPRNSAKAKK
# Rpn11 block = inhibitors of human proteasome Rpn11. O00487. human 26S proteasome, Ub4-pepOG fluorescence polarization; 20S core pre-blocked with epoxomicin. inhibition, % at 20 µM. hit rate 0.59% among 360,000;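 active = inhibition at 20 µM, scaled to each plate's controls, above about 33%, limit read from the data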
# HNF4A DNA FP = change in binding of human HNF4 alpha to DNA; HNF4a-FITC DNA binding, fluorescence polarization, 1 h; activity change, % at 10 µM; hit rate 0.3% among 360,000; in the data active = activity change above about 30%, passing the limit was not always enough
# TPT1 inh = C. albicans TPT1 enzyme inhibition. recombinant caTPT1, FP RNA substrate dephosphorylation. inhibition, % at 5 µM. hit rate 0.81% among 300,000;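 active = inhibition above the mean of all tested compounds plus 3 SD, set per screening campaign, cut at about 24% in these data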;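 also: plate controls were DMSO alone for no effect and ferristatin control at 100 nM for full effect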
# CSN inh = inhibitors of human CSN-mediated cullin deneddylation | Purified CSN, SCF-Nedd8-OG deneddylation, fluorescence polarization | inhibition, % at 12.5 µM | hit rate 0.38% among 360,000 | AID 651999;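 active = pattern-corrected inhibition above about 35%, with an unprinted fluorescence ratio check between 0.5 and 1.5, limit read from the data, passing the limit was not always enough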;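 also: 0% = enzyme with substrate and 100% = substrate without enzyme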
#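 Test system: purified human Csn5 enzyme expressed in HEK293T cells. Amount: 0.24 nM enzyme. Reagent: SCFSkp2-Nedd8OG substrate at 10 nM final. Schedule: 90 min incubation of compound, enzyme and substrate at room temperature. Detection: fluorescence polarization. Read-out: % inhibition of substrate cleavage by Csn5.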
# Rpn11 inh conf = confirmation of human proteasome Rpn11 inhibitors | shares compounds with Rpn11 block | purified human 26S proteasome, Ub4-pepOG fluorescence polarization; proteasome pretreated with epoxomicin | inhibition, % at 20 µM | hit rate 29% among 1,900
# MMP-2 counter = counter-screen for RPN11 inhibitors: inhibition of human MMP-2; shares compounds with Rpn11 block; recombinant MMP-2, FRET peptide cleavage fluorescence; inhibition, % at 20 µM; hit rate 4% among 1,900;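 also: human MMP-2 activated beforehand with APMA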
# Thrombin FP = thrombin (bovine) inhibition counter-screen; bovine thrombin cleavage of Ub4-pepOG, fluorescence polarization; inhibition, % at 20 µM; shares compounds with Rpn11 block; hit rate 13% among 1,900;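 active = mean inhibition at least 40% at 20 µM, or signal 3 deviations below plate average, so some actives read negative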;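 also: plate controls were thrombin with DMSO for no effect and buffer wells lacking thrombin for full effect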
# * hit, by the source's call; . = not tested or not shown; + = active, no number; ! = not confirmed by another sample. Rule as the data show it, unless noted: active = inhibition above about 40%; inactive = the rest.
SMILES,NadD block,PP1 inh,Rpn11 block,HNF4A DNA FP,TPT1 inh,CSN inh,Rpn11 inh conf,MMP-2 counter,Thrombin FP
COC1=C/C(=C/c2c(N)n3nc(CC(=O)N4CCCCC4)sc3nc2=O)C=CC1=O,0,-1,51*,7,8,12,39,4,52*
Nc1cccc2c1C(=O)N(C(=O)/C=C/c1cccc(F)c1)C2=O,7,-4,-3,-8,-14,23,.,.,.
O=C(CN1CCN(c2nc(-c3ccc(Cl)cc3)cs2)CC1)NCc1ccco1,11,16*,51*,7,21,6,44*,78*,23
N#CC1=C2SCN(c3ccc(F)cc3)CN2C(=O)CC1c1cccc(F)c1 (centres undefined),5,2,8,0,-3,17,.,.,.
CC(C(=O)NC1CCCC1)n1c(-c2ccncc2)nc2ccccc21 (centres undefined),.,.,.,0,.,8,.,.,.
COc1ccc2cc(C#N)c(SCC(=O)N3CC(=O)Nc4ccccc43)nc2c1,10,0,48*,-1,3,-8,-4,-42,-20
CCOC(=O)C1(C)CCN1C(=O)c1oc2ccccc2c1C (centres undefined),0,.,0,1,.,-1,.,.,.
NC(=O)c1cc(S(=O)(=O)NCc2ccc(Br)cc2)cs1,-6,-3,-3,-3,1,-2,.,.,.
CN(CC(=O)Nc1cccc(F)c1)CC(=O)N(C)CC(=O)Nc1ccccc1Br,-2,-4,5,1,.,-2,.,.,.
CC1=NN(c2ccccc2)C(=O)C1/C=C1\NC(=S)NC1=O (centres undefined),25,5,45*,-10,2,34,84*,19,24
Cc1ccsc1/C=N/n1c(-c2cc(-c3ccccc3)n[nH]2)n[nH]c1=S,15,15,53*,-5,-2,6,100*,20,14
COc1cccc(/C=N/NC(=O)c2cccc3ccccc23)c1OC,-2,-4,32*,-1,0,2,-5,-60,3
Cc1ccc(S(=O)(=O)N(C)CC(=O)O/N=C(\N)c2cccc([N+](=O)[O-])c2)cc1,-8,0,196*,2,1,0,2,-23,-3
CCN1C(=S)SC(=O)C1=C1C=C(C)OC(C)=C1,-3,3,.,-15,4,-18,.,.,.
COc1cc(-c2nc3cc(C)ccn3c2NC2CCCCC2)ccc1-c1ccc(C(C)=O)cc1,25,18*,42*,14,6,10,13,4,-11
COc1cc(/C=C2\C=CC(=O)O2)cc(OC)c1,0,-2,38*,22,24,14,22,-4,9
COc1ccc(Cn2c(-c3ccco3)nc3c(c(=O)c4ccccc4n3C)c2=O)cc1,22,6,+,-2,-3,26,31,20,42*
CC(C)(C)C(=O)NNc1nc(-c2ccccc2)c2cc(Br)ccc2n1,-1,-11,-1,0,-1,-3,.,.,.
CS(=O)(=O)C1=NSC2=NC(=O)/C(=C\c3ccc(OC(=O)c4ccco4)c(Br)c3)C(=N)N21,6,2,71*,35*,16,28,17,-5,32
O=C(c1cccn(Cc2ccc(Cl)c(Cl)c2)c1=O)N1CCOCC1,1,0,102*,70*,0,-2,1,-16,-5
COc1ccc(N2CCCC2=O)cc1S(=O)(=O)N1CCOCC1,-10,.,6,22,.,4,.,.,.
CCCc1cc(=O)n2[nH]c(C)c(-c3ccccc3)c2n1,-3,0,-1,-1,-9,-6,.,.,.
CCCCCCc1cc2cc(S(=O)(=O)c3ccc(F)cc3)c(=O)oc2cc1O,26,1,11,-4,17,3,.,.,.
CC(=O)Nc1ccc(N/C=C/C(=O)c2ccc(Cl)cc2)cc1,1,0,98*,10,3,4,40,-30,14
CC1(C(=O)NS(=O)(=O)c2ccc(Cl)s2)CCN1C(=O)CCc1ccccc1 (centres undefined),1,.,-4,-5,.,-3,.,.,.
SMILES,NadD block,PP1 inh,Rpn11 block,HNF4A DNA FP,TPT1 inh,CSN inh,Rpn11 inh conf,MMP-2 counter,Thrombin FP
Cn1c(=O)oc2cc(S(=O)(=O)N3CCN(c4ccccc4F)CC3)ccc21,-8,2,48*,8,7,18,71*,-35,16
COc1ccc(-n2c(SCC(=O)NCC3CCCO3)nc3ccccc3c2=O)cc1Cl (centres undefined),-6,.,47*,37,.,9,34,-23,14
CC(=O)NN1C(=O)/C(=C\c2ccc(Br)o2)SC1=S,0,0,50*,95,5,33,12,-20,18
COc1ccc(C(=O)c2ccc(Cl)cc2)c2ccccc12,-5,1,2,-1,1,11,.,.,.
C=CCOC(=O)Nc1nc(CCNC(=O)OC(C)(C)C)c(C(=O)OC)s1,.,.,.,0,.,1,.,.,.
CCOC(=O)c1nnn2c1nc(Nc1cccc(C(F)(F)F)c1)c1ccccc12,-3,3,64*,-3,-2,2,7,-8,1
O=C(Nc1ccccc1)c1cnc2ccccc2n1,2,0,128*,-2,-3,7,-1,-19,-9
NC1=NC(=O)/C(=C/c2ccc(-c3ccc(S(N)(=O)=O)cc3)o2)S1,3,1,78*,-7,-10,34,89*,46*,42*
COc1ccc(-c2nnc(SC)nc2-c2ccc(OC)c([N+](=O)[O-])c2)cc1[N+](=O)[O-],16,2,103*,12,-2,2,21,70*,3
Cc1nc2sc(-c3ccccc3)cc2c(=O)[nH]1,-1,-1,48*,14,7,-1,10,-24,-1
Cc1ccc(-n2nc3c(N4CCC(C(=O)N5CCN(C)CC5)CC4)nnc(C)c3c2C)cc1,0,0,41*,8,14,10,24,-5,20
Cc1ccc(Sc2cc(C)nc(-c3ccccn3)n2)cc1,6,10,1,1,-2,-1,.,.,.
Cc1ccc(S(=O)(=O)Nc2cc(C)cn(Cc3ccccc3)c2=O)cc1,2,-2,27,18,12,14,.,.,.
